Laboratory results published in ChEMBL document CHEMBL3861974, “Discovery of a Selective Aurora A Kinase Inhibitor by Virtual Screening” (J Med Chem, 2016).
The source made the active and inactive calls. The calls are words filed in the database; no cut-off is given here.

Legend:
[1] = molecular target: Phosphatidylinositol 4,5-bisphosphate 3-kinase catalytic subunit gamma isoform (Homo sapiens, UniProt P48736); experiment: Binding affinity to human PIK3CG expressed in Escherichia coli BL21 cells incubated for 1 hr by active site directed binding competition assay
Chain of Phosphatidylinositol 4,5-bisphosphate 3-kinase catalytic subunit gamma isoform (P48736 whole entry, canonical isoform): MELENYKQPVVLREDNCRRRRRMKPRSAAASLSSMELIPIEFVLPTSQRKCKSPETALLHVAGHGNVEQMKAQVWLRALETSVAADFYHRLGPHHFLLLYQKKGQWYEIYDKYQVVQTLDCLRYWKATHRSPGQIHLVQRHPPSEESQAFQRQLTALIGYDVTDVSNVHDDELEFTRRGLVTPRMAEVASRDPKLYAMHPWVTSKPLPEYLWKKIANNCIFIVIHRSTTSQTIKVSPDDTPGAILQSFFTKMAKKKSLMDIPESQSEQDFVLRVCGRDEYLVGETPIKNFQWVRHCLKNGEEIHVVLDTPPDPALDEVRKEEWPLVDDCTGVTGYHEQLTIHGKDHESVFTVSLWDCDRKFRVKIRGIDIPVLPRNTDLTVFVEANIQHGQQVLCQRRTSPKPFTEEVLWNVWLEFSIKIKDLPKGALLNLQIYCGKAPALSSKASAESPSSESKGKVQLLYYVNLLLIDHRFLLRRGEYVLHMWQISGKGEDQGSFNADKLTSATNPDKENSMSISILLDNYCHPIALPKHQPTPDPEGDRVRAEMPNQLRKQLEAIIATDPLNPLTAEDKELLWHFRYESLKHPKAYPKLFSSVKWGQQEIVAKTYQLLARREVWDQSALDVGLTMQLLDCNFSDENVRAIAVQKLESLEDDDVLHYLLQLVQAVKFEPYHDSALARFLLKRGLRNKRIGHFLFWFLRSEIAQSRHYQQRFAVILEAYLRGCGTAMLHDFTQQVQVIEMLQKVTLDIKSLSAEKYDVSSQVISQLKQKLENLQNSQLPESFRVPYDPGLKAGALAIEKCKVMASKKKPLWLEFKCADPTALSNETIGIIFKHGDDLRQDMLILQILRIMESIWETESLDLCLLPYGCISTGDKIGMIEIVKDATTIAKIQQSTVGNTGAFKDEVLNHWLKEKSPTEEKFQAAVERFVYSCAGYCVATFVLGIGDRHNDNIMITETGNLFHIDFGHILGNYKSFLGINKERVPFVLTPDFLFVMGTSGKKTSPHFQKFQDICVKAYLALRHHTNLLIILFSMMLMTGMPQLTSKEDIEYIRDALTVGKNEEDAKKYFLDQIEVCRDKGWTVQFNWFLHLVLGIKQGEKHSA
Outline: (§1)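 Kinome scan of 456 kinases using an active-site-directed binding competition assay, followed by determination of binding affinities (Kd). Aurora B in this scan was free enzyme without INCENP.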

Aurora kinase A [2] = molecular target: T1, Aurora kinase A (Homo sapiens, UniProt O14965); experiment: Inhibition of His-tagged human Aurora A kinase ([…] residues) expressed in Escherichia coli BL21 (DE3) Rosetta cells using biotinylated STK2 substrate incubated for 30 mins in presence of 0.002 uM TPX2 by HTRF assay
T1 sequence (O14965 whole entry): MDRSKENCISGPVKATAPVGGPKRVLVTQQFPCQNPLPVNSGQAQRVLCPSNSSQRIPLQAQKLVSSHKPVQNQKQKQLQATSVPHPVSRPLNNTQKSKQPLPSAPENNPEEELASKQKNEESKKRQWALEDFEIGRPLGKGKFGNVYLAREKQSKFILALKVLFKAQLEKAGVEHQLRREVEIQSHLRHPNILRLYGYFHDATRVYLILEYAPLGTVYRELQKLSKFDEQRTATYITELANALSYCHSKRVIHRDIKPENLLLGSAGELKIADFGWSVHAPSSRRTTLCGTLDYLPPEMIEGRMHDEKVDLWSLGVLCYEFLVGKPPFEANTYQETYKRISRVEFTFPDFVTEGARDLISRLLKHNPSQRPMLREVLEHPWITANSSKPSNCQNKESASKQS
Outline: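 Biochemical kinase inhibition was read by HTRF with 20 µM ATP. Aurora B was assayed as its complex with the activator INCENP. For Aurora A, IC50 curves were recorded at different TPX2 concentrations.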

[3] = molecular target: T2, Aurora kinase A (Homo sapiens) (UniProt O14965); experiment: Inhibition of Aurora A kinase in human HeLa Kyoto cells assessed as induction of defective chromosome alignment during metaphase at 10 uM incubated for 20 hrs; format: cell-based
T2 sequence (whole entry): T1 sequence (O14965 whole entry)
Outline: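 HeLa Kyoto cells were treated overnight and stained for pThr288 Aurora A, α-tubulin and DNA. Cells with chromosomes not aligned on the metaphase plate were scored. Experiment repeated twice, SD. Rescue variant: cells transfected with GFP-Aurora A wild-type, Arg137Ala or Trp277Ala before treatment; only highest expressers analysed, ≥100 cells per condition.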

[4] = molecular target: Macrophage colony-stimulating factor 1 receptor (Homo sapiens, UniProt P07333); experiment: Binding affinity to auto-inhibited human CSF1R expressed in Escherichia coli BL21 cells incubated for 1 hr by active site directed binding competition assay; outline: as §1
Chain of Macrophage colony-stimulating factor 1 receptor (P07333 whole entry): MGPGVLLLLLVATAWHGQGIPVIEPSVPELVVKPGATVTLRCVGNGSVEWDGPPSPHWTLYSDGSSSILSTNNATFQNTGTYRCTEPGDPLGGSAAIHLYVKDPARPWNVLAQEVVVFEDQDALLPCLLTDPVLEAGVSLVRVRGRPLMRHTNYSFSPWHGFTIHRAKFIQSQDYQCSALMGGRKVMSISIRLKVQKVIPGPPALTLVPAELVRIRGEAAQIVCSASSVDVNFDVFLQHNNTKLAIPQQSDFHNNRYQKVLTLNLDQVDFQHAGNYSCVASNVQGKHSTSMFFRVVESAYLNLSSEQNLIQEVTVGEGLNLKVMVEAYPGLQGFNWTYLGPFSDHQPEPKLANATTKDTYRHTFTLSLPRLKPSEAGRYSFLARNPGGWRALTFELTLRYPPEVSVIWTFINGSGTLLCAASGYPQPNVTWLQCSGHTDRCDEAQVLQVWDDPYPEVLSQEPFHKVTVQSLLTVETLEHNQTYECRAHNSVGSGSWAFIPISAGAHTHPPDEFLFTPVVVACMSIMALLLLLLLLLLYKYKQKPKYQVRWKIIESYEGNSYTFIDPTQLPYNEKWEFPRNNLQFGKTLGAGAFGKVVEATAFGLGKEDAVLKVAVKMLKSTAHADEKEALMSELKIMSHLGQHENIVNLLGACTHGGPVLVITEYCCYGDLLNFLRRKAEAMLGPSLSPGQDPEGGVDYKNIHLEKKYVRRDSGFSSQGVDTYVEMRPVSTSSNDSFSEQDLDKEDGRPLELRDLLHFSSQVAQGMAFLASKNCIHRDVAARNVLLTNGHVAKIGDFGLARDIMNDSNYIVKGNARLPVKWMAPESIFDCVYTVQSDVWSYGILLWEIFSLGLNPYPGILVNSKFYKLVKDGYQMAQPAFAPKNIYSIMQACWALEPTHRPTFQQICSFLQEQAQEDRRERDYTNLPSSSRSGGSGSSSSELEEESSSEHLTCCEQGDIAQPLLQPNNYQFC

[5] = molecular target: T3, Mitogen-activated protein kinase kinase kinase 19 (Homo sapiens, UniProt Q56UN5); experiment: Binding affinity to human YSK4 expressed in Escherichia coli BL21 cells incubated for 1 hr by active site directed binding competition assay; outline: as §1
T3 sequence (Q56UN5 whole entry): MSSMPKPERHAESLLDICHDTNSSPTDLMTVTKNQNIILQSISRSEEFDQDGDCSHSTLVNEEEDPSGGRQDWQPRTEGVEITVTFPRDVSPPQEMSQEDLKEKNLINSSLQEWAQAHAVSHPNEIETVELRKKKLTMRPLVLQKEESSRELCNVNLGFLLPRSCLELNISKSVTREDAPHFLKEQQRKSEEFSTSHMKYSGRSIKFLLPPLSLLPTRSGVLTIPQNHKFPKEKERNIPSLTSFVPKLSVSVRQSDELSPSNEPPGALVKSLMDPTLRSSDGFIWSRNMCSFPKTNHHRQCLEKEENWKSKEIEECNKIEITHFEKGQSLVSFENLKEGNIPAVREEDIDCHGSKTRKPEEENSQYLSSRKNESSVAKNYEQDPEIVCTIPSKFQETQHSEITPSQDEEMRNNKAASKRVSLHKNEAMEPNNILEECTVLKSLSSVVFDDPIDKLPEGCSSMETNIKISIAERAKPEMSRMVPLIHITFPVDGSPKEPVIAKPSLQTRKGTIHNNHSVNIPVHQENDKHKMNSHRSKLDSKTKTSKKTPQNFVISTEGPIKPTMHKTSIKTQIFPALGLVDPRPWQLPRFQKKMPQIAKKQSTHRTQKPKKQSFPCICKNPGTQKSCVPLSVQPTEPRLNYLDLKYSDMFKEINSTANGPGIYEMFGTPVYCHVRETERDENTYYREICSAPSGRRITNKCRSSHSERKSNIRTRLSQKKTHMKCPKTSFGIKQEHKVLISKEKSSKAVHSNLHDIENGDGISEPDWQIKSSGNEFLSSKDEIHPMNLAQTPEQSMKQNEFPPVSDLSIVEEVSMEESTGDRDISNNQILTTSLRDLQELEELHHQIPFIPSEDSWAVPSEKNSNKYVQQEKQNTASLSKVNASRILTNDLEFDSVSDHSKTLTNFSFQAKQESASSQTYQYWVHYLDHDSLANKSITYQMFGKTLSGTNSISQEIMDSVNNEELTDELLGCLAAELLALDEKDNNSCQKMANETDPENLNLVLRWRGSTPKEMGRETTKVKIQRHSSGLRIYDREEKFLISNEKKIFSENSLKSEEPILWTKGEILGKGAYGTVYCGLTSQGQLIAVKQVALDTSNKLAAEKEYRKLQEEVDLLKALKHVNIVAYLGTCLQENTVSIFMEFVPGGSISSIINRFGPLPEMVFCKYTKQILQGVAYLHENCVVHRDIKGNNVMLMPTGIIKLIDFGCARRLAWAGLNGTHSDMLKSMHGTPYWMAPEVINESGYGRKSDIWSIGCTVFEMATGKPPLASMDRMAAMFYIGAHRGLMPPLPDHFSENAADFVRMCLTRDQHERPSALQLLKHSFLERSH

Aurora kinase B [6] = molecular target: T4, Aurora kinase B (Homo sapiens, UniProt Q96GD4); experiment: Inhibition of Aurora B kinase in human HeLa Kyoto cells assessed as induction of accumulation of cells at 8N DNA contant incubated for 48 hrs at 10 uM by flow cytometry; format: cell-based
T4 sequence (Q96GD4 whole entry): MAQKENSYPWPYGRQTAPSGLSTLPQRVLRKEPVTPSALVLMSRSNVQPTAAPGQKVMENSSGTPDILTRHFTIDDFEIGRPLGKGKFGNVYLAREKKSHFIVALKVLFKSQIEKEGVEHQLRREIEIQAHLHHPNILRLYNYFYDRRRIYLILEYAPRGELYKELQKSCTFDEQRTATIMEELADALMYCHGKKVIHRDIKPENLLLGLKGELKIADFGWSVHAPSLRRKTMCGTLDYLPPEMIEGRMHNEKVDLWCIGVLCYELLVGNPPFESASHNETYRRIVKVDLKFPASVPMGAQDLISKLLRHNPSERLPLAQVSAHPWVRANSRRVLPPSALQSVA
Outline: (§2)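 Cells were treated for 48 h, stained with propidium iodide, and DNA content was analysed by flow cytometry. Cells with 8N and 16N DNA content were scored as a readout of defective cytokinesis.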

[7] = molecular target: T2, Aurora kinase A (Homo sapiens); experiment: Binding affinity to His-tagged human Aurora A kinase ([…] residues) expressed in Escherichia coli BL21 (DE3) Rosetta cells assessed as reduction in Aurora A binding to TPX-labeled human TPX2 N-terminal domain (1 to 43 residues) at 125 uM incubated for 30 mins by microscale thermophoresis method
Aurora kinase A [8] = molecular target: T1, Aurora kinase A; experiment: Inhibition of His-tagged human Aurora A kinase ([…] residues) expressed in Escherichia coli BL21 (DE3) Rosetta cells using biotinylated STK2 substrate incubated for 30 mins by HTRF assay
Aurora kinase B [9] = molecular target: T4, Aurora kinase B; experiment: Inhibition of Aurora B kinase in human HeLa Kyoto cells assessed as induction of accumulation of cells at 16N DNA contant incubated for 48 hrs at 10 uM by flow cytometry; format: cell-based; outline: as §2
Aurora kinase A [10] = molecular target: T1, Aurora kinase A; experiment: Binding affinity to human Aurora A kinase expressed in Escherichia coli BL21 cells incubated for 1 hr by active site directed binding competition assay; outline: as §1
Aurora kinase B [11] = molecular target: T4, Aurora kinase B; experiment: Inhibition of Aurora B kinase in human HeLa Kyoto cells assessed as effect on distribution of phspho-histone H3 ser10 level incubated for 20 hrs
Aurora kinase B [12] = molecular target: T4, Aurora kinase B; experiment: Binding affinity to human Aurora B kinase expressed in Escherichia coli BL21 cells incubated for 1 hr by active site directed binding competition assay; outline: as §1

Q: Which Kd [1] does the source give for `CCc1ccc(/N=C2\S/C(=C\c3ccnc(Nc4ccc(C(=O)O)cn4)c3)C(=O)N2C)cc1` here?
A: 1500 nM

Q: What about the IC50 (Aurora kinase A [2]) of the same molecule?
A: 1.7 nM

Q: What about the inhibition [3] of the same molecule?
A: Active

Q: What about the Kd [4] of the same molecule?
A: 120 nM

Q: What about the Kd [5] of the same molecule?
A: 2900 nM

Q: And the inhibition (Aurora kinase B [6])?
A: Active

Q: What about the Activity [7] of the same molecule?
A: Active

Q: And the IC50 (Aurora kinase A [8])?
A: 2 nM

Q: And the inhibition (Aurora kinase B [9])?
A: Active

Q: And the Kd (Aurora kinase A [10])?
A: 5 nM

Q: And the IC50 (Aurora kinase B [11])?
A: > 25 µM

Q: And the Kd (Aurora kinase B [12])?
A: 10.1 nM
